Only some compounds are listed: those with a hit (about 2.6% of all), similar ones and a draw of the others.
SENP1 inh = SENP1 (human) catalytic domain inhibition | Q9P0U3 | recombinant SENP1 catalytic domain, CyPet-SUMO1-YPet FRET cleavage | inhibition, % at 10 µM | actives 0.21% (n = 360,000);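 active = inhibition at least 30% at 10 µM, raw YFP signal under a set limit, fluorescence ratio 0.5 to 1.5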
Target sequence (Q9P0U3 419-644 limits assumed): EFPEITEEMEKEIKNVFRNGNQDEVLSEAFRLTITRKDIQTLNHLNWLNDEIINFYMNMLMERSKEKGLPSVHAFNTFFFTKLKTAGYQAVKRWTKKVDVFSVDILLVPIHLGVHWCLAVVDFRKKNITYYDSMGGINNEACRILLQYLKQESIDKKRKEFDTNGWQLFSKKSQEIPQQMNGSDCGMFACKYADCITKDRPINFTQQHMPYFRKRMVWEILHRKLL
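Compound: 10 µM single point, 0.5% DMSO; Test system: hSENP1 catalytic domain, recombinant; Timing: 50 min reaction at room temperature; Technique: FRET, CFP and YFP emission; Control set: no-enzyme wells low, DMSO-plus-enzyme wells high control.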
SENP8 block-1 = blocks human SENP8 cleavage of Nedd8 substrate | Q96LD8 | recombinant SENP8, Nedd8 substrate fluorescence | inhibition, % at 20 µM | actives 0.64% (n = 360,000) | AID 602440; in the data active = inhibition mostly above about 40%, no sharp cut-off; inactive = mostly below about 27%
Target sequence (Q96LD8 whole entry, looked up): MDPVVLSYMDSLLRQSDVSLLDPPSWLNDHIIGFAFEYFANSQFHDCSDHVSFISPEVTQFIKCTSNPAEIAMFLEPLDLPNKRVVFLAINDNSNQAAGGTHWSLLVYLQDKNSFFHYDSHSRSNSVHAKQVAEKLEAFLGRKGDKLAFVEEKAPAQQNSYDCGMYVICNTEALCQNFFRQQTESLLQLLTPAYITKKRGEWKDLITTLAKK
UCH37 DUB inh = human UCH37 deubiquitinating enzyme inhibition; Q9Y5K5; purified proteasome/UCH37, Ub-AMC cleavage fluorescence; inhibition, % (no concentration beside the values); actives 0.33% (n = 330,000);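 active = mean inhibition over replicate wells above about 20%, limit read from the data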
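Material: Human UCH37 enzyme supplied as purified proteasome complex | Schedule: 30 min compound-proteasome preincubation then 25 min substrate reaction, room temperature | Detection: AMC fluorescence from Ub-AMC cleavage, excitation 355 nm, emission 460 nm | Benchmarks: Wells without proteasome as full block, compound-free enzyme plus substrate as uninhibited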
SENP7 block = SENP7 protease inhibition; actives 1.5% (n = 330,000); recombinant SENP7, Z-RLRGG-aminoluciferin luminescence, 40 min; Q9BQF6; AID 434973; inhibition, % at 5 µM;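 active = inhibition above about 50% at the single test dose, limit read from the data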
SENP6 block = inhibitors of human SENP6 protease. Q9GZR1. inhibition, % at 10 µM. Recombinant SENP6 catalytic domain, aminoluciferin luminescence. actives 1.8% (n = 330,000);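 active = inhibition above about 50% at the single tested dose, limit read from the data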
SENP8 block-2 = inhibitors of human SENP8 protease. Q96LD8. purified SENP8, Z-RLRGG-aminoluciferin cleavage, luminescence. inhibition, % at 10 µM. actives 1.2% (n = 330,000); in the data active = inhibition above about 50%
SENP8 confirm = confirmation of human SENP8 protease inhibitors; shares compounds with SENP7 block; Recombinant SENP8, Z-RLRGG-aminoluciferin luminescence, 60 min; inhibition, % at 12.5 µM; actives 40% (n = 6,200);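 active = mean inhibition across replicates above about 50%, limit read from the data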
SENP6 confirm = confirmation of human SENP6 protease inhibitors; shares compounds with SENP7 block; recombinant SENP6, Z-RLRGG-aminoluciferin luminescence; actives 58% (n = 6,200); inhibition, % at 12.5 µM
SENP7 conf = confirmation of human SENP7 protease inhibitors | inhibition, % at 12.5 µM | actives 69% (n = 6,200) | shares compounds with SENP7 block | recombinant SENP7, Z-RLRGG-aminoluciferin luminescence, 40 min | AID 488917
Casp3 select = inhibits human caspase-3 in SENP selectivity test | shares compounds with SENP7 block | purified caspase-3, Z-DEVD-aminoluciferin luminescence, 60 min | inhibition, % at 12.5 µM | actives 60% (n = 6,200) | AID 488918;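 active = mean inhibition above about 50%, limit read from the data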
Target sequence (P42574 28-227 limits assumed): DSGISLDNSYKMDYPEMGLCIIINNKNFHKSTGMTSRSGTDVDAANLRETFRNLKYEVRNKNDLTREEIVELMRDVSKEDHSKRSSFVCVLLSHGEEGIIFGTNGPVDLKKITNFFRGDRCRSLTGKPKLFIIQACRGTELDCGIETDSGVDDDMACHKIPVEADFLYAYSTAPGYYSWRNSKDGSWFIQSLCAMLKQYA
SENP luc ctr = luminescence interference (SENP counter-screen). shares compounds with SENP7 block. Pre-incubated SENP8/Z-RLRGG-aminoluciferin, luciferase luminescence interference. inhibition, % at 12.5 µM. actives 39% (n = 6,200). AID 488919;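 active = mean inhibition above about 50% when retested at one dose, limit read from the data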
Numbers stand for hits; n = inactive; x = not tested or not shown.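 The calls were made as follows, unless noted: active = mean inhibition above about 50% in the one-dose retest (limit read from the data); inactive = the rest.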

SMILES	SENP1 inh	SENP8 block-1	UCH37 DUB inh	SENP7 block	SENP6 block	SENP8 block-2	SENP8 confirm	SENP6 confirm	SENP7 conf	Casp3 select	SENP luc ctr
N#Cc1ccsc1NC(=O)COc1ccc(-c2nnco2)cc1	n	n	n	70.7	86.9	70.1	n	65.7	92.6	86.9	n
Fc1cccc(C2NN=C(c3ccccc3)S2)c1 (stereo not drawn)	n	n	n	97.5	92.3	52.5	n	53.6	79.6	64.6	n
Fc1ccc(-c2noc(-c3ccc4c(c3)CCO4)n2)cc1	n	n	n	96	79	67	n	53	n	71	n
Cc1ccc2nc(-c3ccccc3)oc(=O)c2c1	n	n	n	n	n	n	x	x	x	x	x
O=c1c(=Cc2ccco2)sc2n1CN(c1ccccc1)CN=2	x	x	n	x	x	x	x	x	x	x	x
Cc1c(C#N)c(O)[nH]c(=O)c1N=Nc1ccc(S(N)(=O)=O)cc1	n	n	n	n	51.2	n	n	n	71.1	75.2	51.8
Cc1ccc(C=NNC(=O)CNC(=O)COc2ccc(Cl)cc2)o1	x	x	n	x	x	x	x	x	x	x	x
COc1ccc(NC(=O)c2ccc(N3CCCC3=O)cc2)cc1Cl	n	n	n	54	n	n	n	n	n	n	n
COc1ccc(N(C)C(=O)Nc2ccc3c(c2)nnn3C)cc1	n	n	n	n	n	n	x	x	x	x	x
CCCNC1=C(N(C(C)=O)c2cccc(F)c2)C(=O)c2ccccc2C1=O	n	n	n	x	x	x	x	x	x	x	x
C/C(=C\C(=S)Nc1ccccc1)Nc1ccc2ccccc2c1	n	n	n	n	n	n	x	x	x	x	x
Cc1cccnc1Nc1nc(-c2ccc(O)cc2)cs1	n	n	n	94	93	96	96	98	102	89	97
COC(=O)C1[C@H]2C(=O)N(Cc3cccs3)C[C@]23C=C[C@H]1O3 (stereo partly drawn)	n	n	n	n	n	n	x	x	x	x	x
COc1cccc(/C=N/NC(=O)CNC(=O)c2ccc3c(c2)OCCO3)c1O	n	n	x	n	n	n	x	x	x	x	x
C/C(=N\Nc1ccc(C(F)(F)F)cc1[N+](=O)[O-])C(C)C	n	n	x	n	n	n	x	x	x	x	x
CN1/C(=C\C(=O)c2cccs2)Sc2ccccc21	n	n	n	n	86	82	91	90	100	92	92
COc1ccc2nc(NC(C)=O)sc2c1	n	n	n	n	n	n	x	x	x	x	x
Cc1cc2nc(N)sc2cc1C	n	n	n	70.3	n	65.5	75.3	73.5	92.1	84.3	72.8
Cc1cccn2cc(-c3ccc(F)cc3)cc12	n	n	n	n	n	n	x	x	x	x	x
COc1ccc2nc(NC(=O)Nc3ccccc3OC)sc2c1	n	n	n	93	81	n	n	n	n	64	n
CCOC(=O)N/N=C/c1ccc(F)cc1F	n	n	x	n	n	n	x	x	x	x	x
O=C(Nc1nc2ccccc2[nH]1)c1cccc(Br)c1	n	n	n	56.9	n	n	n	n	n	n	n
Cc1cccn2cc(-c3ccc(F)cc3)nc12	n	n	n	91	93	78	n	87	99	90	82
CN(N=Nc1cccc([N+](=O)[O-])c1)c1ccccc1	n	n	n	n	50.8	n	n	50.1	73.3	n	n
COc1ccc(S(=O)(=O)NN=Cc2ccccc2F)cc1	x	x	n	x	x	x	x	x	x	x	x
SMILES	SENP1 inh	SENP8 block-1	UCH37 DUB inh	SENP7 block	SENP6 block	SENP8 block-2	SENP8 confirm	SENP6 confirm	SENP7 conf	Casp3 select	SENP luc ctr
CC(=O)OCCN1C(=O)c2cccc3cc([N+](=O)[O-])cc(c23)C1=O	x	x	x	n	n	n	x	x	x	x	x
COc1ccc(COC(=O)c2c(C)nn(-c3ccccc3)c2Cl)cc1	n	n	n	n	61	n	n	n	54	n	n
O=C(/C=C/Nc1ccc(F)cc1F)c1cccs1	n	n	n	98.7	96.3	97.0	n	99.7	103.5	97.8	n
COc1cc(S(=O)(=O)Nc2c(C)nn(C)c2C)ccc1NC(C)=O	n	n	n	n	n	n	x	x	x	x	x
CCOC(=O)Cc1csc(NC(=O)c2ccoc2C)n1	n	n	n	89	88	74	84	84	94	93	83
Cc1ccccc1OCc1nc2ccccc2c(=O)n1N=Cc1cn[nH]c1-c1ccccc1	x	x	n	x	x	x	x	x	x	x	x
COc1cccc(C(C[N+](=O)[O-])c2c(C)[nH]n(-c3ccccc3)c2=O)c1 (stereo not drawn)	n	73	x	85	83	65	n	n	n	n	n
O=C(Oc1ccccc1)c1ccc(NC(=O)c2ccco2)cc1	n	n	n	90.6	n	66.4	n	65.5	84.8	77.7	n
CCCCOc1c(Br)cc(C=NO)cc1OCC	x	x	n	x	x	x	x	x	x	x	x
COCCNC(=S)NN=C(C)c1ccccc1OC	x	x	n	x	x	x	x	x	x	x	x
O=C(/C=C/c1cccs1)Nc1nncs1	n	n	n	n	n	n	x	x	x	x	x
CC1=NN(C(N)=S)C(=O)C1N=Nc1ccc(S(N)(=O)=O)cc1 (stereo not drawn)	n	n	n	n	50.9	n	n	n	70.4	74.3	57.0
O=C(Nc1ncc([N+](=O)[O-])s1)c1ccccc1Br	n	n	n	76	90	86	91	90	100	94	71
O=C(Nc1cccc(NC(=O)c2ccc(Cl)cc2)n1)c1ccc(Cl)cc1	n	n	n	n	n	n	x	x	x	x	x
O=C(COC(=O)c1ccco1)NCc1ccc2c(c1)OCO2	n	n	n	n	57.8	n	n	n	n	n	n
COc1ccc(OC(=O)c2ccc3nsnc3c2)cc1	n	n	n	59	n	n	n	n	n	n	n
O=C(NN=Cc1ccc([N+](=O)[O-])o1)c1ccc(NS(=O)(=O)c2cccs2)cc1	x	x	n	x	x	x	x	x	x	x	x
O=C1c2ccc(Oc3cccc([N+](=O)[O-])c3)cc2C(=O)N1c1ccccn1	n	n	n	n	n	n	x	x	x	x	x
CN(C(=NS(=O)(=O)c1ccccc1)C(F)(F)F)c1ccccc1	x	x	n	x	x	x	x	x	x	x	x
Cc1csc(N/N=C/c2ccc(O)c([N+](=O)[O-])c2)n1	n	n	x	n	69	55	n	89	n	n	n
O=C(O)C1CCN(Cc2ccccn2)CC1	n	n	n	n	83	n	n	n	n	n	n

Compound activity (PubChem BioAssay)
